ChEMBL document CHEMBL3632562, “Diethylstilbestrol-scaffold-based pregnane X receptor modulators” (Eur J Med Chem, 2015)
Blank lines part the entries; values can stand above or below the compound they belong to. Active and inactive are the calls of the source. The rule behind the calls is not given here.

What was measured:
[1] = target: T1, Nuclear receptor subfamily 1 group I member 2 (Homo sapiens, UniProt O75469); assay: Antagonist activity at full length human PXR transfected in human HepG2 cells assessed as reduction in rifaximin-induced receptor transactivation at 50 uM after 18 hrs by luciferase reporter assay; assay type: cell-based; conditions: hepg2, 18 h
T1 sequence (O75469 whole entry): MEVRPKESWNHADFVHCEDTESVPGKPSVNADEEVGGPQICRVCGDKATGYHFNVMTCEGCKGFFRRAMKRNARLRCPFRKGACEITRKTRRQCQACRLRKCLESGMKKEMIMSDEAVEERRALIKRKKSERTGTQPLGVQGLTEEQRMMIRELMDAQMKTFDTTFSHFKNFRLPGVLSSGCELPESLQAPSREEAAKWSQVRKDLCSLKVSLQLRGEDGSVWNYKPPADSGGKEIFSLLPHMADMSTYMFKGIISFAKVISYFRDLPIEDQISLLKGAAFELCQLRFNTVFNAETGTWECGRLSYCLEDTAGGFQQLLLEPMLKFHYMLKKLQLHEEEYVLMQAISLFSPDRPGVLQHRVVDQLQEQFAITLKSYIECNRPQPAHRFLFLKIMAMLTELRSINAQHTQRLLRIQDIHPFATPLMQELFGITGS
Method in brief: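 HepG2 (5 × 10⁴ cells/well, MEM/10% FBS) transiently transfected with full-length human PXR, RXR, PXRE-luciferase reporter and Renilla vectors, then treated 18 h with rifaximin (10 μM) plus compound (50 μM). Luciferase read-out normalised as RLU/Renilla RRU; p < 0.05 significance.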

[2] = target: T1, Nuclear receptor subfamily 1 group I member 2; assay: Antagonist activity at PXR (unknown origin)
HepG2 [3] = assay: Toxicity in human HepG2 cells expressing human full-length PXR assessed as reduction in cell viability at 50 uM; assay type: cell-based; conditions: hepg2, 50 µM
HepG2 [4] = assay: Up regulation of full length PXR expression in human HepG2 cells at 10 uM after 18 hrs by quantitative real-time PCR analysis; assay type: functional, cell-based
[5] = target: T1, Nuclear receptor subfamily 1 group I member 2; assay: Transactivation of full length human PXR transfected in human HepG2 cells after 18 hrs by luciferase reporter assay relative to rifaximin; assay type: cell-based
Method in brief: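 In HepG2 transfected with hPXR, RXR, PXRE-luciferase and Renilla plasmids, cells were exposed 18 h to compound at 10 μM, or at 10, 25 and 50 μM for EC50 determination, alongside rifaximin (10 μM) as reference agonist. Firefly signal normalised to Renilla.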

[6] = target: T1, Nuclear receptor subfamily 1 group I member 2; assay: Transactivation of PXR in human HepG2 cells assessed as up regulation of CYP3A4 gene expression at 10 uM after 18 hrs by quantitative Real-time PCR analysis; assay type: cell-based; conditions: hepg2, 18 h
[7] = target: T1, Nuclear receptor subfamily 1 group I member 2; assay: Antagonist activity against PXR in human HepG2 cells assessed as inhibition of rifaximin-induced CYP3A4 gene expression at 25 uM after 18 hrs by quantitative real-time PCR analysis; assay type: cell-based; conditions: hepg2, 18 h
[8] = target: T1, Nuclear receptor subfamily 1 group I member 2; assay: Activity at PXR in human HepG2 cells assessed as up regulation of rifaximin-induced PXR gene expression at 25 uM after 18 hrs by quantitative real-time PCR analysis; conditions: hepg2, 18 h
[9] = target: T1, Nuclear receptor subfamily 1 group I member 2; assay: Antagonist activity at full length human PXR transfected in human HepG2 cells assessed as reduction in rifaximin-induced receptor transactivation after 18 hrs by luciferase reporter assay; assay type: cell-based; conditions: for inhibition (INH): human, hepg2, 18 h
Method in brief: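 Rifaximin-stimulated (10 μM) HepG2 transiently co-transfected with 75 ng pSG5-hPXRT1, 75 ng pSG5-RXR, 250 ng pGL3(henance)PXRE reporter and 100 ng pGL4.70-Renilla, then co-treated 18 h with compound at 10, 25 and 50 μM. Firefly luciferase RLU divided by Renilla RRU to normalise transfection efficiency; IC50 taken from concentration-response curve.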

[10] = Solubility of the compound; assay type: physicochemical

Compound: CC/C(=C(/CC)c1ccc(OCCOS(=O)(=O)[O-])cc1)c1ccc(OCCOS(=O)(=O)[O-])cc1.[Na+].[Na+]
- inhibition (INH) [1]: Not Active

Compound: Cc1cc(-c2onc(C)c2C(=O)Sc2ccccc2)no1
- IC50 [2]: 0.85 µM

Compound: CC/C(=C(/CC)c1ccc(OCCCO)cc1)c1ccc(OCCCO)cc1
- Activity (HepG2 [3]): Toxic

Compound: CC/C(=C(/CC)c1ccc(OCCCOS(=O)(=O)[O-])cc1)c1ccc(OCCCOS(=O)(=O)[O-])cc1.[Na+].[Na+]
- inhibition (INH) [1]: Not Active

Compound: CC/C(=C(/CC)c1ccc(OCCCCOS(=O)(=O)[O-])cc1)c1ccc(OCCCCOS(=O)(=O)[O-])cc1.[Na+].[Na+]
- inhibition (INH) [1]: Not Active

Compound: CC/C(=C(/CC)c1ccc(OC)cc1)c1ccc(OC)cc1
- Activity (HepG2 [4]): Active
- EC50 [5]: 10.5 µM
- Activity [6]: Active

Compound: CC/C(=C(/CC)c1ccc(OCCO)cc1)c1ccc(OCCO)cc1
- inhibition (INH) [7]: Active
- Activity [8]: Active
- inhibition (INH) [1]: Active
- IC50 [9]: 27.4 µM
- inhibition (INH) [9]: Dose-dependent effect

Compound: CC/C(=C(/CC)c1ccc(OCCCCO)cc1)c1ccc(OCCCCO)cc1
- Activity (HepG2 [3]): Toxic

Compound: CC/C(=C(/CC)c1ccc(O)cc1)c1ccc(O)cc1 [DIETHYLSTILBESTROL]
- inhibition (INH) [7]: Active
- Activity [8]: Active
- inhibition (INH) [1]: Active
- IC50 [9]: 14.6 µM
- inhibition (INH) [9]: Dose-dependent effect

The next lines start with results.

- inhibition (INH) [1]: Active
Compound: CC/C(=C(/CC)c1ccc(OCCCOC(C)=O)cc1)c1ccc(OCCCOC(C)=O)cc1

- inhibition (INH) [1]: Not Active
Compound: CC/C(=C(/CC)c1ccc(OS(=O)(=O)[O-])cc1)c1ccc(OS(=O)(=O)[O-])cc1.[Na+].[Na+]

- EC50 [5]: 11.2 µM
Compound: CO[C@H]1/C=C/O[C@@]2(C)Oc3c(C)c(O)c4c(O)c(c5c(nc6cc(C)ccn65)c4c3C2=O)NC(=O)/C(C)=C\C=C\[C@H](C)[C@H](O)[C@@H](C)[C@@H](O)[C@@H](C)[C@H](OC(C)=O)[C@@H]1C [RIFAXIMIN]
- Activity (HepG2 [4]): Active

- solubility [10]: Insoluble
Compound: CC/C(=C(/CC)c1ccc(OCCCCOC(C)=O)cc1)c1ccc(OCCCCOC(C)=O)cc1

- inhibition (INH) [1]: Active
Compound: CC/C(=C(/CC)c1ccc(OCCOC(C)=O)cc1)c1ccc(OCCOC(C)=O)cc1
